Peptide text beside a SMILES is read from it. * marks the point of attachment. Cbz = O=C(OCc1ccccc1)*
How the values were obtained:
HCT-116 = experiment: Cytotoxicity against multidrug-resistant human HCT116 cells at 1 uM by thymidine incorporation assay; format: functional
Summary of the method: (§1)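 HCT-116 cells were grown in IMDM and HCT-15 in RPMI 1640, each with L-glutamine, 10% FBS and penicillin-streptomycin, at 3000 cells/well. Compound was applied at 1 µM in 1% DMSO for 72 h total, with 3H-thymidine added for the final 16 h. Percent growth inhibition versus DMSO controls was scintillation-counted, averaging three wells in each of three assays.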

HCT-15 = experiment: Cytotoxicity against multidrug-resistant human HCT15 cells at 1 uM by thymidine incorporation assay; format: functional; summary of the method: as §1

SMILES	inhibition at 1 µM (HCT-116) [%]	inhibition at 1 µM (HCT-15) [%]
CC(C)[C@@H]1NC(=O)[C@H](CC2CCCCC2)NC(=O)[C@H](CO)NC(=O)[C@H](Cc2ccccc2)NC(=O)[C@@H](Cc2ccccc2)N(C)C1=O (HELM PEPTIDE1{[Cha].V.[CN([C@H](Cc1ccccc1)C(=O)[*:2])[*:1]].F.S}$PEPTIDE1,PEPTIDE1,1:R1-5:R2$$$V2.0)	34	20
CC(C)C[C@@H]1NC(=O)[C@H](Cc2ccccc2)NC(=O)[C@H](CC(C)C)NC(=O)[C@@H](C(C)C)NC(=O)[C@H](CCCCN)NC1=O (HELM PEPTIDE1{F.L.K.[dV].L}$PEPTIDE1,PEPTIDE1,1:R1-5:R2$$$V2.0)	11	18
CC[C@@H]1NC(=O)[C@H](CC(C)C)NC(=O)[C@H](CC(C)C)NC(=O)[C@H](Cc2ccccc2)NC(=O)[C@@H](CC(C)C)NC1=O (HELM PEPTIDE1{[Abu].[dL].F.L.L}$PEPTIDE1,PEPTIDE1,1:R1-5:R2$$$V2.0)	13	8
CC(C)C[C@@H]1NC(=O)CN(C)C(=O)[C@H](Cc2ccccc2)NC(=O)[C@H](C(C)C)NC(=O)[C@@H](C(C)C)NC1=O (HELM PEPTIDE1{F.[Sar].L.[dV].V}$PEPTIDE1,PEPTIDE1,1:R1-5:R2$$$V2.0)	20	18
CC(C)C[C@@H]1NC(=O)[C@H](Cc2ccccc2)NC(=O)[C@@H](Cc2ccccc2)NC(=O)[C@H](C(C)C)NC(=O)[C@H](CC(C)C)NC1=O	35	14
CC(C)C[C@@H]1NC(=O)[C@H](Cc2ccccc2)NC(=O)[C@H](CC(C)C)NC(=O)[C@@H](C(C)C)N(C)C(=O)[C@H](CC(C)C)NC1=O (HELM PEPTIDE1{F.L.L.[CC(C)[C@H](C(=O)[*:2])N(C)[*:1]].L}$PEPTIDE1,PEPTIDE1,1:R1-5:R2$$$V2.0)	19	21
CC(C)C[C@@H]1NC(=O)[C@H](Cc2ccccc2)NC(=O)[C@H](CC(C)C)NC(=O)[C@H](C(C)C)NC(=O)[C@H](CCCCNC(=O)OCc2ccccc2)NC1=O (cyclo(FLK(Cbz)VL))	46	41
CC(C)C[C@@H]1NC(=O)[C@@H](CC(C)C)NC(=O)[C@H](Cc2ccccc2)NC(=O)[C@H](CC(C)C)NC(=O)[C@@H](C(C)C)NC1=O (HELM PEPTIDE1{F.[dL].L.[dV].L}$PEPTIDE1,PEPTIDE1,1:R1-5:R2$$$V2.0)	16	20
CC(C)C[C@@H]1NC(=O)[C@H](CC(C)C)NC(=O)[C@@H](Cc2c[nH]c3ccccc23)NC(=O)[C@H](CC(C)C)NC(=O)[C@H](C(C)C)NC1=O (HELM PEPTIDE1{L.L.V.L.[dW]}$PEPTIDE1,PEPTIDE1,1:R1-5:R2$$$V2.0)	2	9
CC(C)C[C@@H]1C(=O)N[C@H](CC(C)C)C(=O)N(C)[C@H](C(C)C)C(=O)N[C@H](CC(C)C)C(=O)N[C@H](Cc2ccccc2)C(=O)N1C (HELM PEPTIDE1{[dF].[CC(C)C[C@H](C(=O)[*:2])N(C)[*:1]].[dL].[CC(C)[C@H](C(=O)[*:2])N(C)[*:1]].[dL]}$PEPTIDE1,PEPTIDE1,1:R1-5:R2$$$V2.0)	43	48
CC(C)C[C@@H]1NC(=O)[C@@H](C(C)C)NC(=O)[C@H](CC(C)C)NC(=O)[C@H](CC(C)C)N(C)C(=O)[C@H](Cc2ccccc2)NC1=O (HELM PEPTIDE1{F.[meL].L.[dV].L}$PEPTIDE1,PEPTIDE1,1:R1-5:R2$$$V2.0)	38	19
CC(C)C[C@H]1NC(=O)[C@@H](Cc2ccccc2)NC(=O)[C@@H](CC(C)C)NC(=O)[C@@H](C(C)C)N(C)C(=O)[C@@H](CC(C)C)NC1=O (HELM PEPTIDE1{[dF].[dL].[dL].[CC(C)[C@H](C(=O)[*:2])N(C)[*:1]].[dL]}$PEPTIDE1,PEPTIDE1,1:R1-5:R2$$$V2.0)	18	31
CC(C)C[C@@H]1NC(=O)[C@H](C)NC(=O)[C@H](CC(C)C)NC(=O)[C@H](CC(C)C)NC(=O)[C@H](Cc2ccccc2)NC1=O (HELM PEPTIDE1{A.L.F.L.L}$PEPTIDE1,PEPTIDE1,1:R1-5:R2$$$V2.0)	23	40
CC(C)C[C@@H]1NC(=O)[C@H](Cc2ccccc2)NC(=O)[C@H](CC(C)C)N(C)C(=O)[C@H](C(C)C)N(C)C(=O)[C@H](CC(C)C)NC1=O (HELM PEPTIDE1{F.L.L.[meV].[meL]}$PEPTIDE1,PEPTIDE1,1:R1-5:R2$$$V2.0)	10	0
CC(C)C[C@@H]1NC(=O)[C@H](C(C)C)NC(=O)[C@H](CC(C)C)N(C)C(=O)[C@H](CC(C)C)NC(=O)[C@H](Cc2ccccc2)NC1=O (HELM PEPTIDE1{F.L.[meL].V.L}$PEPTIDE1,PEPTIDE1,1:R1-5:R2$$$V2.0)	30	57
CC(C)C[C@@H]1NC(=O)[C@H](Cc2ccccc2)NC(=O)[C@H](CC(C)C)NC(=O)[C@H](C(C)C)N(C)C(=O)[C@H](CC(C)C)NC1=O (HELM PEPTIDE1{F.L.L.[meV].L}$PEPTIDE1,PEPTIDE1,1:R1-5:R2$$$V2.0)	6	23
CC(C)C[C@@H]1C(=O)N[C@H](Cc2ccccc2)C(=O)N[C@H](CC(C)C)C(=O)N[C@H](CC(C)C)C(=O)N[C@H](C(C)C)C(=O)N1C (HELM PEPTIDE1{[dF].[dL].[dL].[dV].[CC(C)C[C@H](C(=O)[*:2])N(C)[*:1]]}$PEPTIDE1,PEPTIDE1,1:R1-5:R2$$$V2.0)	1	4
CC(C)C[C@@H]1NC(=O)[C@H](C(C)C)NC(=O)[C@@H](CC(C)C)NC(=O)[C@@H](CC(C)C)NC(=O)[C@H](Cc2ccccc2)NC1=O (HELM PEPTIDE1{F.[dL].[dL].V.L}$PEPTIDE1,PEPTIDE1,1:R1-5:R2$$$V2.0)	28	40
CC(C)C[C@@H]1NC(=O)[C@H](Cc2ccccc2)NC(=O)[C@@H](CC(C)C)N(C)C(=O)[C@@H](C(C)C)N(C)C(=O)[C@H](CC(C)C)NC1=O (HELM PEPTIDE1{F.L.L.[CC(C)[C@H](C(=O)[*:2])N(C)[*:1]].[CC(C)C[C@H](C(=O)[*:2])N(C)[*:1]]}$PEPTIDE1,PEPTIDE1,1:R1-5:R2$$$V2.0)	30	7
CC(C)C[C@@H]1NC(=O)[C@H](CC(C)C)N(C)C(=O)[C@H](Cc2ccccc2)NC(=O)[C@H](CC(C)C)N(C)C(=O)[C@H](C(C)C)NC1=O (HELM PEPTIDE1{F.[meL].L.V.[meL]}$PEPTIDE1,PEPTIDE1,1:R1-5:R2$$$V2.0)	20	0
CC(C)C[C@@H]1NC(=O)[C@H](Cc2ccccc2)NC(=O)[C@@H](CC(C)C)NC(=O)[C@@H](C(C)C)NC(=O)[C@H](CC(C)C)NC1=O (HELM PEPTIDE1{F.L.L.[dV].[dL]}$PEPTIDE1,PEPTIDE1,1:R1-5:R2$$$V2.0)	34	17
CC[C@@H]1NC(=O)[C@H](CC(C)C)NC(=O)[C@H](CC(C)C)NC(=O)[C@H](Cc2ccccc2)NC(=O)[C@H](CC(C)C)NC1=O (HELM PEPTIDE1{[Abu].L.F.L.L}$PEPTIDE1,PEPTIDE1,1:R1-5:R2$$$V2.0)	1	8
CC(C)C[C@@H]1NC(=O)[C@H](CC(C)C)NC(=O)[C@@H]2Cc3ccccc3CN2C(=O)[C@H](CC(C)C)NC(=O)[C@H](C(C)C)NC1=O (HELM PEPTIDE1{L.L.V.L.[Tic]}$PEPTIDE1,PEPTIDE1,1:R1-5:R2$$$V2.0)	3	27

— ChEMBL document CHEMBL1140733, “Comprehensive study of sansalvamide A derivatives and their structure-activity relationships against drug-resistant colon cancer cell lines” (J Med Chem, 2008)
